Results from ChEMBL document CHEMBL3124769, “Synthesis and antitumor activities of novel dipeptide derivatives derived from dehydroabietic acid” (Bioorg Med Chem Lett, 2014).
Calls of active or inactive are those of the source. No cut-off for these calls is given here.

Key:
SK-OV-3 = test: Cytotoxicity against human SKOV3 cells after 48 hrs by MTT assay; format: functional, cell-based; conditions: SK-OV-3, 48 h
Summary of the method: (§1)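 Cells from the six lines were plated and left to adhere for 24 h. They were then exposed to compounds at 100 to 0.01 µM for 48 h. After that the medium was replaced with complete medium and viability was read by MTT. IC50 came from the concentration series, and each experiment was done three times.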

NCI-H460 = test: Cytotoxicity against human NCI-H460 cells after 48 hrs by MTT assay; format: functional, cell-based; conditions: NCI-H460, 48 h; summary of the method: as §1
HCT-116 = test: Cytotoxicity against human HCT116 cells after 48 hrs by MTT assay; format: functional, cell-based; conditions: HCT-116, 48 h; summary of the method: as §1
[1] = Cytotoxicity against human Bel7404 cells after 48 hrs by MTT assay; format: functional, cell-based; conditions: BEL-7404, 48 h; summary of the method: as §1
HeLa [2] = test: Cytotoxicity against human HeLa cells after 48 hrs by MTT assay; format: functional, cell-based; summary of the method: as §1
HepG2 = test: Cytotoxicity against human HepG2 cells after 48 hrs by MTT assay; format: functional, cell-based; conditions: HepG2, 48 h; summary of the method: as §1
HeLa [3] = test: Induction of apoptosis in human HeLa cells assessed as necrotic cells at 10 uM after 12 hrs using annexin V/propidium iodide staining by flow cytometry (reference value: 2.1%); format: functional
Summary of the method: (§2)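 HeLa cells were treated at 5 or 10 µM for 12 h, with untreated cells run alongside for 12 h. Cells were washed in cold PBS and resuspended in binding buffer. They were stained with Annexin V-FITC, then PI, for 20 min in the dark and run on a flow cytometer. Quadrants: Q2 necrotic/late apoptotic, Q3 normal, Q4 early apoptotic. Apoptosis ratio = early + late.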

HeLa [4] = test: Induction of apoptosis in human HeLa cells assessed as apoptotic morphology at 10 uM after 12 to 24 hrs by Hoechst 33258 staining; format: functional, cell-based
Summary of the method: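 HeLa cells on coverslips were treated at 10 µM for 12 and 24 h, with an untreated 24 h control. They were fixed in 4% paraformaldehyde for 10 min, washed in PBS, stained with Hoechst 33258 for 5 min and washed again. Nuclei were viewed under fluorescence at 350 nm excitation and 460 nm emission.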

HeLa [5] = test: Induction of apoptosis in human HeLa cells assessed as DNA fragmentation at 10 uM after 12 to 24 hrs by TUNEL assay; format: functional, cell-based
Summary of the method: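 After 12 and 24 h at 10 µM, HeLa cells (untreated 24 h control) were fixed in 4% paraformaldehyde and permeabilized with 0.1% Triton X-100. Fragmented DNA 3′-ends were labeled with FITC-dUTP using a TUNEL kit. Cells were imaged by fluorescence microscopy at 488 nm excitation and 530 nm emission.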

HeLa [6] = test: Induction of apoptosis in human HeLa cells assessed as DNA fragmentation at 5 to 15 uM after 24 hrs by agarose gel electrophoresis analysis; format: functional, cell-based
Summary of the method: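 HeLa cells were exposed for 24 h at 5, 10 or 15 µM alongside untreated cells. Total cellular DNA was extracted and run on agarose gel electrophoresis to look for a nucleosome-sized ladder (~180–200 bp fragments).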

HeLa [7] = test: Induction of apoptosis in human HeLa cells assessed as release of ROS at 5 to 10 uM after 12 hrs by fluorescence microscopic analysis; format: functional, cell-based
Summary of the method: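 HeLa cells were given 5 or 10 µM for 12 h, with an untreated control handled the same way. Intracellular ROS was visualized by fluorescence microscopy using the probe 2,7-dichlorofluorescein diacetate.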

HeLa [8] = test: Induction of apoptosis in human HeLa cells assessed as activation of caspase 3/9 by spectrophotometry analysis; format: functional, cell-based; conditions: TDE = time-dependent effect
Summary of the method: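 Caspase-3 and caspase-9 activities in treated HeLa cells were measured spectrophotometrically at time points from 3 to 24 h and compared with untreated controls.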

HeLa [9] = test: Induction of apoptosis in human HeLa cells after 12 hrs using annexin V/propidium iodide staining by flow cytometry; format: functional, cell-based; summary of the method: as §2
HeLa [10] = test: Induction of apoptosis in human HeLa cells assessed as necrotic cells at 5 uM after 12 hrs using annexin V/propidium iodide staining by flow cytometry (reference value: 2.1%); format: functional; summary of the method: as §2
HeLa [11] = test: Induction of apoptosis in human HeLa cells assessed as early apoptotic cells at 10 uM after 12 hrs using annexin V/propidium iodide staining by flow cytometry (reference value: 3.8%); format: functional; summary of the method: as §2
HeLa [12] = test: Induction of apoptosis in human HeLa cells assessed as change in mitochondrial membrane potential at 10 uM after 12 to 24 hrs by JC-1 staining; format: functional, cell-based
Summary of the method: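 HeLa cells were exposed at 10 µM for 12 and 24 h, with an untreated 24 h control, then stained with JC-1. Monomers were excited at 514 nm (read 515–545 nm, green) and aggregates at 585 nm (read 570–600 nm, red). Depolarization was taken as a rise in the green/red intensity ratio.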

HeLa [13] = test: Induction of apoptosis in human HeLa cells assessed as release of mitochondrial cytochrome c into cytosol at 5 to 10 uM after 12 hrs by fluorescence microscopic analysis; format: functional, cell-based
HeLa [14] = test: Induction of apoptosis in human HeLa cells assessed as apoptotic ratio at 10 uM after 12 hrs using annexin V/propidium iodide staining by flow cytometry (reference value: 2.3%); format: functional; summary of the method: as §2
HeLa [15] = test: Induction of apoptosis in human HeLa cells at 10 uM after 12 to 24 hrs by acridine orange/ethidium bromide staining; format: functional, cell-based
Summary of the method: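 HeLa cells were seeded at 5×10⁴ cells/mL on coverslips and fed fresh medium with 10% FBS. They were treated at 10 µM for 12 and 24 h, with an untreated 24 h control. Coverslips were inverted onto AO/EB stain and examined by fluorescence microscopy. Scoring: green = live, green-yellow = early apoptotic, orange = late apoptotic/necrotic.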

HeLa [16] = test: Induction of apoptosis in human HeLa cells assessed as early apoptotic cells at 5 uM after 12 hrs using annexin V/propidium iodide staining by flow cytometry (reference value: 3.8%); format: functional; summary of the method: as §2
HeLa [17] = test: Induction of apoptosis in human HeLa cells assessed as apoptotic ratio at 5 uM after 12 hrs using annexin V/propidium iodide staining by flow cytometry (reference value: 2.3%); format: functional; summary of the method: as §2

| SMILES | IC50 (SK-OV-3) | IC50 (NCI-H460) | IC50 (HCT-116) | IC50 [1] | IC50 (HeLa [2]) | IC50 (HepG2) | also measured |
| --- | --- | --- | --- | --- | --- | --- | --- |
| CC(C)c1ccc2c(c1)CC[C@H]1[C@](C)(C(=O)N[C@H](Cc3ccccc3)C(=O)Nc3ccccc3Cl)CCC[C@]21C | 13.5 µM | 15.2 µM | 25.5 µM | 15.8 µM | 10.3 µM | 25.3 µM |  |
| CC(C)c1ccc2c(c1)CC[C@H]1[C@](C)(C(=O)N[C@H](Cc3ccccc3)C(=O)Nc3ccccc3)CCC[C@]21C | 27.4 µM | 28.2 µM | 30.3 µM | 16.7 µM | 18.9 µM | 27.7 µM |  |
| Cc1ccc(NC(=O)[C@@H](Cc2ccccc2)NC(=O)[C@]2(C)CCC[C@]3(C)c4ccc(C(C)C)cc4CC[C@@H]23)cc1C | 51.8 µM | 37 µM | 32.1 µM | 48.2 µM | 14.3 µM | 42.8 µM |  |
| CC(C)c1ccc2c(c1)CC[C@H]1[C@](C)(C(=O)N[C@H](Cc3ccccc3)C(=O)Nc3cc(Cl)ccc3Cl)CCC[C@]21C | 21.6 µM | 15.8 µM | 24.1 µM | 31 µM | 14.9 µM | 23.4 µM |  |
| CC(C)c1ccc2c(c1)CC[C@H]1[C@](C)(C(=O)N[C@H](Cc3ccccc3)C(=O)Nc3cccc(Cl)c3)CCC[C@]21C | 30.6 µM | 26.3 µM | 45.9 µM | 23.8 µM | 13.1 µM | 24.7 µM |  |
| O=c1[nH]cc(F)c(=O)[nH]1 [FLUOROURACIL] |  | 36 µM | 24.4 µM | 26.8 µM | 80.5 µM | 27 µM |  |
| Cc1ccc(NC(=O)[C@@H](Cc2ccccc2)NC(=O)[C@]2(C)CCC[C@]3(C)c4ccc(C(C)C)cc4CC[C@@H]23)cc1Cl | 37.8 µM | 26.1 µM | 32.3 µM | 41.2 µM | 10.1 µM | 36.9 µM |  |
| CC(C)c1ccc2c(c1)CC[C@H]1[C@](C)(C(=O)N[C@H](Cc3ccccc3)C(=O)Nc3ccc(Br)cc3)CCC[C@]21C | 28.7 µM | 28.7 µM | 35.3 µM | 16.9 µM | 15.2 µM | 34.6 µM |  |
| CC(C)c1ccc2c(c1)CC[C@H]1[C@](C)(C(=O)N[C@H](Cc3ccccc3)C(=O)Nc3ccc(F)c(Cl)c3)CCC[C@]21C | 30.5 µM | 26.8 µM | 39.3 µM | 26.1 µM | 11.1 µM | 32.9 µM |  |
| COc1cccc(NC(=O)[C@@H](Cc2ccccc2)NC(=O)[C@]2(C)CCC[C@]3(C)c4ccc(C(C)C)cc4CC[C@@H]23)c1 | 30.5 µM | 40.4 µM | 35.8 µM | 38.5 µM | 25.8 µM | 29.5 µM |  |
| CC(C)c1ccc2c(c1)CC[C@H]1[C@](C)(C(=O)N[C@H](Cc3ccccc3)C(=O)Nc3cccc(Br)c3)CCC[C@]21C | 38.8 µM | 33.3 µM | 44.1 µM | 19.9 µM | 25.1 µM | 22.9 µM |  |
| CC(C)c1ccc2c(c1)CC[C@H]1[C@](C)(C(=O)O)CCC[C@]21C [DEHYDROABIETIC ACID] | 75 µM | 80.5 µM | 35.2 µM | 34.7 µM | 29.4 µM | 76.8 µM |  |
| CC(C)c1ccc2c(c1)CC[C@H]1[C@](C)(C(=O)N[C@H](Cc3ccccc3)C(=O)Nc3ccc(Cl)c(Cl)c3)CCC[C@]21C | 33.1 µM | 27 µM | 40.9 µM | 44.7 µM | 28.8 µM | 20.4 µM |  |
| CC(C)c1ccc2c(c1)CC[C@H]1[C@](C)(C(=O)N[C@H](Cc3ccccc3)C(=O)Nc3cccc(F)c3)CCC[C@]21C | 33.9 µM | 26.1 µM | 34.8 µM | 27.4 µM | 13.9 µM | 23.9 µM |  |
| CC(C)c1ccc2c(c1)CC[C@H]1[C@](C)(C(=O)N[C@H](Cc3ccccc3)C(=O)Nc3cccc([N+](=O)[O-])c3)CCC[C@]21C | 20.1 µM | 32.8 µM | 27.4 µM | 27.1 µM | 12.8 µM | 25.3 µM |  |
| COc1ccc(NC(=O)[C@@H](Cc2ccccc2)NC(=O)[C@]2(C)CCC[C@]3(C)c4ccc(C(C)C)cc4CC[C@@H]23)cc1 | 23.8 µM | 17.2 µM | 15.7 µM | 15.3 µM | 4.94 µM | 12.4 µM | Activity (HeLa [3]): 14.5%; Activity (HeLa [4]): Active; Activity (HeLa [5]): Active; Activity (HeLa [6]): Active; Activity (HeLa [7]): Active; Activity (HeLa [8]): tde; Activity (HeLa [9]): Dose-dependent effect; Activity (HeLa [10]): 3.2%; Activity (HeLa [11]): 19.2%; Activity (HeLa [12]): Active; Activity (HeLa [13]): Active; Activity (HeLa [14]): 33.7%; Activity (HeLa [15]): Active; Activity (HeLa [16]): 9.4%; Activity (HeLa [17]): 12.6% |
| CC(C)c1ccc2c(c1)CC[C@H]1[C@](C)(C(=O)N[C@H](Cc3ccccc3)C(=O)Nc3ccc(C(F)(F)F)cc3)CCC[C@]21C | 36.3 µM | 28.9 µM | 27.4 µM | 36.1 µM | 10.5 µM | 21.6 µM |  |
| COc1ccc(OC)c(NC(=O)[C@@H](Cc2ccccc2)NC(=O)[C@]2(C)CCC[C@]3(C)c4ccc(C(C)C)cc4CC[C@@H]23)c1 | 53.8 µM | 27.4 µM | 36.8 µM | 56.3 µM | 19.3 µM | 38.1 µM |  |
| Cc1cccc(NC(=O)[C@@H](Cc2ccccc2)NC(=O)[C@]2(C)CCC[C@]3(C)c4ccc(C(C)C)cc4CC[C@@H]23)c1 | 29.8 µM | 32.4 µM | 32.5 µM | 34.6 µM | 18.2 µM | 26.9 µM |  |
| CC(C)c1ccc2c(c1)CC[C@H]1[C@](C)(C(=O)N[C@H](Cc3ccccc3)C(=O)Nc3ccc(Cl)cc3)CCC[C@]21C | 26.3 µM | 15.8 µM | 37.8 µM | 33.6 µM | 12.2 µM | 26.3 µM |  |
| CC(C)c1ccc2c(c1)CC[C@H]1[C@](C)(C(=O)N[C@H](Cc3ccccc3)C(=O)Nc3ccc(F)cc3)CCC[C@]21C | 20.1 µM | 22.8 µM | 27.4 µM | 21 µM | 10.8 µM | 27.1 µM |  |
